Results from article PMC10460140 (Angewandte Chemie (International ed. in English), 2023).
Entries after “also recorded” stand apart in the source; their conditions may differ. Where a SMILES comes first, the peptide text is derived from it. Bridges are numbered along the chain shown (N, C = ends). Roman numbers before positions name the chains, in order. Side-chain parts run from the residue outwards. [ ]: non-standard residue; d: D form. The star is where a group is joined. X1 = CN(C)c1ccc2c(-c3ccc(C(=O)*)cc3C(=O)[O-])c3ccc(=[N+](C)C)cc-3oc2c1; Biotin = O=C1N[C@H]2[C@H](CS[C@H]2CCCCC(=O)*)N1; PEG4 = NCCOCCOCCOCCOCCC(=O)O; Alloc = C=CCOC(=O)*; βAla = NCCC(=O)O

Legend:
recombinant mKlotho = assay: Pull-down of recombinant mKlotho from CaSki cell lysate; format: binding, mouse
Summary of the method: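 Recombinant mouse Klotho was spiked into lysate of CaSki cells (human cervical cancer line, minimal endogenous Klotho) at a final 100 nM. It was pulled down with biotinylated peptide. For self-competition, unlabeled peptide or scrambled control was added to the lysate. Klotho identity was checked against a KM2076 antibody pull-down by band size. Pull-down was quantified (n=2), with ANOVA.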

MDM2 = assay: Direct binding by BLI, MDM2; details: KB2-Biotin immobilized on streptavidin tips; MDM2 7.8-1000 nM; n=2
12CA5 = assay: Direct binding by BLI, 12CA5; details: KB2-Biotin immobilized on streptavidin tips; 12CA5 7.8-1000 nM; n=2
endogenous hKlotho = assay: Pull-down of endogenous hKlotho from HK-2 cell lysate; format: binding, human; details: probe 200 nM; 300 μg total protein; 30 min room temperature; western blot; n=2
[1] = test system: Klotho-deficient CaSki cells; assay: Fluorescence microscopy imaging of CaSki cells; format: cell-based, human; details: KB2-TAMRA 500 nM, 5 min; fixation after treatment
HK-2 cells = assay: Co-localization with nucleus dye DAPI in HK-2 cells; format: cell-based, human; details: KB2-TAMRA 500 nM 5 min or antibody overnight, DAPI stain
Summary of the method: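 HK-2 cells labelled with fluorescent peptide probe at 500 nM for 5 min, or with anti-Klotho antibody KM2076 (overnight incubation, then permeabilisation and secondary antibody). Nuclei stained with DAPI. Co-localisation of the DAPI signal with the probe or antibody signal was quantified as a Pearson correlation coefficient.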

[2] = test system: endogenous total hKlotho in HK-2 cells; assay: Fluorescence microscopy imaging of fixed HK-2 cells; format: cell-based, human; details: HK-2 cells transfected with KL siRNA, KB2-TAMRA 500 nM; n=5
Summary of the method: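 HK-2 cells were left untransfected, mock-transfected, or transfected with a pooled KL siRNA using RNAiMAX. They were then co-treated with TAMRA-labelled peptide (500 nM) plus WGA Alexa Fluor 350 membrane stain and fixed after treatment. Imaging used ex/em 542/597 nm for TAMRA and 390/435 nm for WGA. Normalised integrated fluorescence was quantified (n=5), with ANOVA.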

**Q.** With C=CCOC(=O)NCCCC[C@H](NC(=O)CCNC(=O)[C@H](CCCCNC(=O)[C@H](C)NC(=O)[C@H](CCCNC(=N)N)NC(=O)[C@H](C)NC(=O)[C@H](CCCNC(=N)N)NC(=O)[C@@H]1CCCN1C(=O)[C@H](CCCNC(=N)N)NC(=O)[C@@H](NC(=O)[C@@H](NC(=O)CNC(=O)[C@H](CC(C)C)NC(=O)[C@@H]1CCCN1C(=O)[C@H](CC(=O)O)NC(=O)[C@H](CO)NC(=O)[C@H](C)NC(=O)[C@H](CCSC)NC(=O)[C@@H]1CCCN1)C(C)C)C(C)C)NC(=O)[C@H](C)NC(=O)[C@H](CCCNC(=N)N)NC(=O)[C@H](C)NC(=O)[C@H](CCCNC(=N)N)NC(=O)[C@@H]1CCCN1C(=O)[C@H](CCCNC(=N)N)NC(=O)[C@@H](NC(=O)[C@@H](NC(=O)CNC(=O)[C@H](CC(C)C)NC(=O)[C@@H]1CCCN1C(=O)[C@H](CC(=O)O)NC(=O)[C@H](CO)NC(=O)[C@H](C)NC(=O)[C@H](CCSC)NC(=O)[C@@H]1CCCN1)C(C)C)C(C)C)C(N)=O [KB2] (I: H-PMASDPLGVVRPRARAK[βAla]K(Alloc)-NH2 / II: H-PMASDPLGVVRPRARA; amide I:17-II:C) as the compound, how does the “competition of mKlotho pull-down by KB2-Biotin” value (recombinant mKlotho; unlabeled peptide pre-incubated 15 min in lysate before KB2-Biotin, n=2) read?
**A.** competed off

**Q.** With CSCC[C@H](NC(=O)[C@@H]1CCCN1C(C)=O)C(=O)N[C@@H](C)C(=O)N[C@@H](CO)C(=O)N[C@@H](CC(=O)O)C(=O)N1CCC[C@H]1C(=O)N[C@@H](CC(C)C)C(=O)NCC(=O)N[C@H](C(=O)N[C@H](C(=O)N[C@@H](CCCNC(=N)N)C(=O)N1CCC[C@H]1C(=O)N[C@@H](CCCNC(=N)N)C(=O)N[C@@H](C)C(=O)N[C@@H](CCCNC(=N)N)C(=O)N[C@@H](C)C(=O)NCCCC[C@H](NC(=O)[C@H](C)NC(=O)[C@H](CCCNC(=N)N)NC(=O)[C@H](C)NC(=O)[C@H](CCCNC(=N)N)NC(=O)[C@@H]1CCCN1C(=O)[C@H](CCCNC(=N)N)NC(=O)[C@@H](NC(=O)[C@@H](NC(=O)CNC(=O)[C@H](CC(C)C)NC(=O)[C@@H]1CCCN1C(=O)[C@H](CC(=O)O)NC(=O)[C@H](CO)NC(=O)[C@H](C)NC(=O)[C@H](CCSC)NC(=O)[C@@H]1CCCN1C(C)=O)C(C)C)C(C)C)C(=O)NCCC(=O)N[C@@H](CCCCNC(=O)CCOCCOCCOCCOCCNC(=O)CCCC[C@@H]1SC[C@@H]2NC(=O)N[C@@H]21)C(N)=O)C(C)C)C(C)C [KB2-Biotin] (I: Ac-PMASDPLGVVRPRARAK[βAla]K([PEG4-Biotin])-NH2 / II: Ac-PMASDPLGVVRPRARA; amide I:17-II:C; N-terminus assumed) as the compound, how does the “association to MDM2 (in words)” value (MDM2) read?
**A.** no association

**Q.** What about the “selectivity of pull-down (silver stain)” value (recombinant mKlotho; pull-down eluents, probe 200 nM, CaSki lysate with mKlotho 0.1 μM) of the same compound?
**A.** only significantly enriched protein

**Q.** What about the “association to 12CA5 (in words)” value (12CA5) of the same compound?
**A.** no association

**Q.** What about the “enrichment of endogenous hKlotho from HK-2 cell lysate” value (endogenous hKlotho) of the same compound?
**A.** enriched hKlotho; also recorded: significantly enriched

**Q.** What does the source list for CSCC[C@H](NC(=O)[C@@H]1CCCN1C(C)=O)C(=O)N[C@@H](C)C(=O)N[C@@H](CO)C(=O)N[C@@H](CC(=O)O)C(=O)N1CCC[C@H]1C(=O)N[C@@H](CC(C)C)C(=O)NCC(=O)N[C@H](C(=O)N[C@H](C(=O)N[C@@H](CCCNC(=N)N)C(=O)N1CCC[C@H]1C(=O)N[C@@H](CCCNC(=N)N)C(=O)N[C@@H](C)C(=O)N[C@@H](CCCNC(=N)N)C(=O)N[C@@H](C)C(=O)NCCCC[C@H](NC(=O)[C@H](C)NC(=O)[C@H](CCCNC(=N)N)NC(=O)[C@H](C)NC(=O)[C@H](CCCNC(=N)N)NC(=O)[C@@H]1CCCN1C(=O)[C@H](CCCNC(=N)N)NC(=O)[C@@H](NC(=O)[C@@H](NC(=O)CNC(=O)[C@H](CC(C)C)NC(=O)[C@@H]1CCCN1C(=O)[C@H](CC(=O)O)NC(=O)[C@H](CO)NC(=O)[C@H](C)NC(=O)[C@H](CCSC)NC(=O)[C@@H]1CCCN1C(C)=O)C(C)C)C(C)C)C(=O)NCCC(=O)N[C@@H](CCCCNC(=O)c1ccc(-c2c3ccc(=[N+](C)C)cc-3oc3cc(N(C)C)ccc23)c(C(=O)[O-])c1)C(N)=O)C(C)C)C(C)C [KB2-TAMRA] (I: Ac-PMASDPLGVVRPRARAK[βAla]K(X1)-NH2 / II: Ac-PMASDPLGVVRPRARA; amide I:17-II:C; N-terminus assumed)?
**A.** fluorescence intensity in CaSki cells relative to HK-2 cells [1]: significantly lower fluorescence intensity; Pearson correlation coefficient (r) for overlap with DAPI (HK-2 cells): 0.29; fluorescence after Klotho knock-down by KL siRNA [2]: reduced the fluorescence
